# Reference: ChEMBL document CHEMBL3217692, “Synthesis and cytotoxicity evaluation of novel pyrido[3,4-d]pyrimidine derivatives as potential anticancer agents” (2012)
# Assays:
# Assay type in all cases: functional
# SF-295 = assay: Cytotoxicity against human SF295 cells assessed as cell growth at 10 uM after 48 hrs by sulforhodamine B assay relative to control; settings: SF-295, 48 h, read-out: Activity
# Outline: (§1)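 Adherent cells were grown in RPMI 1640 with 5% FBS and 2 mM L-glutamine, seeded at 5000–40 000 cells/well by doubling time, and held 24 h at 37 °C, 5% CO2 before drug. Time-zero plates were TCA-fixed. Compound in DMSO, single dose 10 μM, 48 h. Cells were fixed with cold TCA (final 10%, 60 min, 4 °C) and stained with 0.4% SRB. Bound dye was dissolved in 10 mM Tris base and read at 515 nm. Percent growth was derived from time-zero, control and treated absorbances.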
# SW-620 = assay: Cytotoxicity against human SW620 cells assessed as cell growth at 10 uM after 48 hrs by sulforhodamine B assay relative to control; settings: SW-620, 48 h, read-out: Activity; outline: as §1
# SK-MEL-2 = assay: Cytotoxicity against human SK-MEL-2 cells assessed as cell growth at 10 uM after 48 hrs by sulforhodamine B assay relative to control; settings: SK-MEL-2, 48 h, read-out: Activity; outline: as §1
# TK-10 = assay: Cytotoxicity against human TK10 cells assessed as cell growth at 10 uM after 48 hrs by sulforhodamine B assay relative to control; settings: TK-10, 48 h, read-out: Activity
# Outline: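 NCI-60 single-dose screen. Cells were grown in RPMI 1640 with 5% FBS and 2 mM L-glutamine, seeded at 5000–40 000 cells/well according to doubling time, and pre-incubated 24 h at 37 °C, 5% CO2. Time-zero plates were TCA-fixed at dosing. Compound in DMSO was given at 10 μM for 48 h. Cells were then fixed in cold TCA, stained with 0.4% SRB, solubilised in 10 mM Tris base and read at 515 nm. Growth % was calculated from time-zero, control and treated absorbances.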
# SNB-19 = assay: Cytotoxicity against human SNB19 cells assessed as cell growth at 10 uM after 48 hrs by sulforhodamine B assay relative to control; settings: SNB-19, 48 h, read-out: Activity; outline: as §1
# SF-268 = assay: Cytotoxicity against human SF268 cells assessed as cell growth at 10 uM after 48 hrs by sulforhodamine B assay relative to control; settings: SF-268, 48 h, read-out: Activity; outline: as §1
# RPMI-8226 = assay: Cytotoxicity against human RPMI8226 cells assessed as cell growth at 10 uM after 48 hrs by sulforhodamine B assay relative to control; settings: RPMI-8226, 48 h, read-out: Activity
# Outline: (§2)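 Suspension lines were cultured in RPMI 1640 with 5% FBS and 2 mM L-glutamine, plated at 5000–40 000 cells/well and preincubated 24 h (37 °C, 5% CO2). Compound in DMSO was given at a single 10 μM dose for 48 h. Settled cells were fixed with 80% TCA (final 16%), then stained with SRB and read at 515 nm. Growth percentage was taken relative to time-zero and untreated control absorbances.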
# [1] = Cytotoxicity against human OVCAR5 cells assessed as cell growth at 10 uM after 48 hrs by sulforhodamine B assay relative to control; settings: OVCAR-5, 48 h, read-out: Activity; outline: as §1
# COLO 205 = assay: Cytotoxicity against human COLO205 cells assessed as cell growth at 10 uM after 48 hrs by sulforhodamine B assay relative to control; settings: COLO 205, 48 h, read-out: Activity; outline: as §1
# [2] = Cytotoxicity against human Hs 578T cells assessed as cell growth at 10 uM after 48 hrs by sulforhodamine B assay relative to control; settings: read-out: Activity; outline: as §1
# MDA-MB-468 = assay: Cytotoxicity against human MDA-MB-468 cells assessed as cell growth at 10 uM after 48 hrs by sulforhodamine B assay relative to control; settings: MDA-MB-468, 48 h, read-out: Activity; outline: as §1
# CAKI-1 = assay: Cytotoxicity against human CAKI-1 cells assessed as cell growth at 10 uM after 48 hrs by sulforhodamine B assay relative to control; settings: CAKI-1, 48 h, read-out: Activity; outline: as §1
# Malme-3M = assay: Cytotoxicity against human MALME-3M cells assessed as cell growth at 10 uM after 48 hrs by sulforhodamine B assay relative to control; settings: read-out: Activity; outline: as §1
# MOLT-4 = assay: Cytotoxicity against human MOLT4 cells assessed as cell growth at 10 uM after 48 hrs by sulforhodamine B assay relative to control; settings: MOLT-4, 48 h, read-out: Activity; outline: as §2
# HL-60(TB) = assay: Cytotoxicity against human HL-60(TB) cells assessed as cell growth at 10 uM after 48 hrs by sulforhodamine B assay relative to control; settings: HL-60, 48 h, read-out: Activity
# Outline: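 Suspension line grown in RPMI 1640 with 5% FBS and 2 mM L-glutamine, plated at 5000–40 000 cells/well and preincubated 24 h at 37 °C, 5% CO2. Time-zero plates fixed at dosing. Single 10 μM dose in DMSO for 48 h. Settled cells fixed with TCA (final 16%), then stained with 0.4% SRB, solubilised in 10 mM Tris and read at 515 nm. Growth percentage calculated against time-zero and untreated control.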
# SR = assay: Cytotoxicity against human SR cells assessed as cell growth at 10 uM after 48 hrs by sulforhodamine B assay relative to control; settings: read-out: Activity; outline: as §2
# IGROV-1 = assay: Cytotoxicity against human IGROV1 cells assessed as cell growth at 10 uM after 48 hrs by sulforhodamine B assay relative to control; settings: IGROV-1, 48 h, read-out: Activity; outline: as §1
# MCF7 = assay: Cytotoxicity against human MCF7 cells assessed as cell growth at 10 uM after 48 hrs by sulforhodamine B assay relative to control; settings: MCF7, 48 h, read-out: Activity; outline: as §1
# SK-MEL-28 = assay: Cytotoxicity against human SK-MEL-28 cells assessed as cell growth at 10 uM after 48 hrs by sulforhodamine B assay relative to control; settings: SK-MEL-28, 48 h, read-out: Activity; outline: as §1
# A498 = assay: Cytotoxicity against human A498 cells assessed as cell growth at 10 uM after 48 hrs by sulforhodamine B assay relative to control; settings: A498, 48 h, read-out: Activity; outline: as §1
# HCT-116 = assay: Cytotoxicity against human HCT116 cells assessed as cell growth at 10 uM after 48 hrs by sulforhodamine B assay relative to control; settings: HCT-116, 48 h, read-out: Activity; outline: as §1
# MDA-MB-231 = assay: Cytotoxicity against human MDA-MB-231 cells assessed as cell growth at 10 uM after 48 hrs by sulforhodamine B assay relative to control; settings: MDA-MB-231, 48 h, read-out: Activity; outline: as §1
# [3] = Cytotoxicity against human EKVX cells assessed as cell growth at 10 uM after 48 hrs by sulforhodamine B assay relative to control; settings: read-out: Activity; outline: as §1
# ACHN = assay: Cytotoxicity against human ACHN cells assessed as cell growth at 10 uM after 48 hrs by sulforhodamine B assay relative to control; settings: read-out: Activity; outline: as §1
# SNB-75 = assay: Cytotoxicity against human SNB75 cells assessed as cell growth at 10 uM after 48 hrs by sulforhodamine B assay relative to control; settings: SNB-75, 48 h, read-out: Activity; outline: as §1
# SK-MEL-5 = assay: Cytotoxicity against human SK-MEL-5 cells assessed as cell growth at 10 uM after 48 hrs by sulforhodamine B assay relative to control; settings: SK-MEL-5, 48 h, read-out: Activity; outline: as §1
smiles,measurement,setting,value
COc1nccc2c(-c3cccc(F)c3)nc(N)nc12,growth at 10 µM,SF-295,97.5%
same,growth at 10 µM,SW-620,112%
same,growth at 10 µM,SK-MEL-2,89.5%
same,growth at 10 µM,TK-10,101%
same,growth at 10 µM,SNB-19,107%
same,growth at 10 µM,SF-268,108%
same,growth at 10 µM,RPMI-8226,107%
same,growth at 10 µM,[1],96%
same,growth at 10 µM,COLO 205,109%
same,growth at 10 µM,[2],103%
same,growth at 10 µM,MDA-MB-468,28.6%
same,growth at 10 µM,CAKI-1,104%
same,growth at 10 µM,Malme-3M,115%
same,growth at 10 µM,MOLT-4,77.8%
same,growth at 10 µM,HL-60(TB),92.5%
same,growth at 10 µM,SR,111%
same,growth at 10 µM,IGROV-1,117%
same,growth at 10 µM,MCF7,39.2%
same,growth at 10 µM,SK-MEL-28,97%
same,growth at 10 µM,A498,88.5%
same,growth at 10 µM,HCT-116,104%
same,growth at 10 µM,MDA-MB-231,107%
same,growth at 10 µM,[3],104%
same,growth at 10 µM,ACHN,99.7%
same,growth at 10 µM,SNB-75,91.1%
same,growth at 10 µM,SK-MEL-5,108%
